These results are taken from ChEMBL document CHEMBL3046551, “Design, synthesis, and particular biological behaviors of chain-opening nitromethylene neonicotinoids with cis configuration” (2012).

Structures are written as SMILES.

The subject of one experiment is Aphis craccivora. Put plainly: Repellent activity against adult Aphis craccivora (cowpea aphid) at 500 mg/l. The class given is functional. Summed up: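 Y-tube olfactometer choice test. Aphid-free horsebean seedlings were dipped 5 s in DMF-dissolved compound diluted in water with Triton X-100 (0.1 mg L⁻¹) and dried. Treated and control seedlings were placed in opposite arms, and apterous adults were introduced into the third arm. The olfactometer was covered with black cloth at 25 ± 1 °C, 50% RH. Adults per arm were counted after 1 h; three repeats.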
In the case of `CCOC1CC(C)C([N+](=O)[O-])=C(N(CC)Cc2ccc(Cl)nc2)N1C` (stereo unspecified), the Repellency was 66.4%.

The subject of another experiment is Empoasca. The experiment in a line: Insecticidal activity against Empoasca (Green Leafhopper). The class given is functional.
`N/C(=C\[N+](=O)[O-])NCc1ccc(Cl)nc1` had an LC95 of over 200 ppm.
Still for that read-out and setting: then `CCN(Cc1ccc(Cl)nc1)/C(=C/[N+](=O)[O-])NC` [NITENPYRAM], with 40 ppm.

The test system of a further experiment is Aphis craccivora. Put plainly: Insecticidal activity against adult Aphis craccivora (cowpea aphid) assessed as […] activity after 24 hr. The class given is functional. Summed up: (§1)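 Apterous adult aphids (40−60 per horsebean seedling) on seedlings dipped 5 s in DMF stock diluted with water containing Triton X-100 (0.1 mg L⁻¹); series concentrations 500.0, 250.0, 125.0 mg L⁻¹ and others. Held at 25 ± 1 °C, 50% RH. Triton water served as control. Mortality scored at 24 h, three repetitions, corrected, probit analysis.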
Take `COC1CC(C)C([N+](=O)[O-])=C2N(Cc3cnc(Cl)s3)CCN21` (stereo unspecified): the 50% lethal concentration (LC50) – broadly, the concentration that kills 50% of the test population – is 190 µM.
On the same count and under the same terms, then `CC(C)OC1CC(C)C([N+](=O)[O-])=C2N(Cc3ccc(Cl)nc3)CCN21` (stereo unspecified), with 262 µM.
The same measure, in the same setting: in the case of `O=[N+]([O-])/N=C1\NCCN1Cc1ccc(Cl)nc1` [IMIDACLOPRID] it was 30.9 µM; in that of `CCCOC1CC(C)C([N+](=O)[O-])=C2N(Cc3ccc(Cl)nc3)CCN21` (stereo unspecified) [PAICHONGDING], 91.8 µM.

The next experiment deals with Aphis craccivora. Put plainly: Insecticidal activity against adult Aphis craccivora (cowpea aphid) assessed as […] activity at 500 mg/l after 24 hr. The class given is functional. In short, it runs like this: as §1
With `CCOC1CCC([N+](=O)[O-])=C(N(CC)Cc2ccc(Cl)nc2)N1C` (stereo unspecified), the mortality (in general, the percentage killed) at 500 µg/mL is 17.7%.
As to `CCC1CC(OC(C)C)N(C)C(NCc2ccc(Cl)nc2)=C1[N+](=O)[O-]` (stereo unspecified), the mortality at 500 µg/mL was found to be 83.6%.
On the same count and under the same terms, then `CCOC1CC(C)C([N+](=O)[O-])=C(NCc2ccc(Cl)nc2)N1CC` (stereo unspecified), with 85.2%.
With `CCCOC1CC(C)C([N+](=O)[O-])=C(NCc2ccc(Cl)nc2)N1CC` (stereo unspecified), the mortality at 500 µg/mL amounted to 94.6%.
Take `CCN1C(NCc2ccc(Cl)nc2)=C([N+](=O)[O-])C(C)CC1OC(C)C` (stereo unspecified): the mortality at 500 µg/mL was 75%.
Same read-out and setting: in the case of `CCC1CC(OC)N(CC)C(NCc2ccc(Cl)nc2)=C1[N+](=O)[O-]` (stereo unspecified) it was 84.5%; in that of `CCCOC1CC(CC)C([N+](=O)[O-])=C(NCc2ccc(Cl)nc2)N1CC` (stereo unspecified), 93.4%; in that of `COC1CC(C)C([N+](=O)[O-])=C2N(Cc3cnc(Cl)s3)CCN21` (stereo unspecified), 100%.
As to `C=CCOC1CC(C)C([N+](=O)[O-])=C(N(CC)Cc2ccc(Cl)nc2)N1C` (stereo unspecified), the mortality at 500 µg/mL turned out to be 19.5%.
On the same count and under the same terms, in the case of `COC1CCC([N+](=O)[O-])=C(N(C)Cc2ccc(Cl)nc2)N1C` (stereo unspecified) it was 21.6%.
On to `CCOC1CCC([N+](=O)[O-])=C(N(C)Cc2ccc(Cl)nc2)N1C` (stereo unspecified), for which the mortality at 500 µg/mL came out at 23.3%.
Same read-out and setting: then `CCCOC1CCC([N+](=O)[O-])=C(N(C)Cc2ccc(Cl)nc2)N1C` (stereo unspecified), with 15.2%; and `CC(C)OC1CCC([N+](=O)[O-])=C(N(C)Cc2ccc(Cl)nc2)N1C` (stereo unspecified), with 17.6%; and `C=CCOC1CCC([N+](=O)[O-])=C(N(C)Cc2ccc(Cl)nc2)N1C` (stereo unspecified), with 15.8%.
Regarding `COC1CC(C)C([N+](=O)[O-])=C(N(C)Cc2ccc(Cl)nc2)N1C` (stereo unspecified), the mortality at 500 µg/mL was found to be 23.4%.
On the same count and under the same terms, in the case of `CCOC1CC(C)C([N+](=O)[O-])=C(N(C)Cc2ccc(Cl)nc2)N1C` (stereo unspecified) it was 17.1%; in that of `CCCOC1CC(C)C([N+](=O)[O-])=C(N(C)Cc2ccc(Cl)nc2)N1C` (stereo unspecified), 28.3%.
On the same count and under the same terms, in the case of `CC(C)OC1CC(C)C([N+](=O)[O-])=C(N(C)Cc2ccc(Cl)nc2)N1C` (stereo unspecified) it was 25.9%.
On the same count and under the same terms, then `CCN(Cc1ccc(Cl)nc1)C1=C([N+](=O)[O-])CCC(O)N1C` (stereo unspecified), with 16.2%; and `CCN(Cc1ccc(Cl)nc1)C1=C([N+](=O)[O-])CCC(OC)N1C` (stereo unspecified), with 24.3%.
On to `CCCOC1CCC([N+](=O)[O-])=C(N(CC)Cc2ccc(Cl)nc2)N1C` (stereo unspecified), for which the mortality at 500 µg/mL was determined as 23.7%.
Still for that read-out and setting: in the case of `CCN(Cc1ccc(Cl)nc1)C1=C([N+](=O)[O-])CCC(OC(C)C)N1C` (stereo unspecified) it was 15.3%; in that of `CCN(Cc1ccc(Cl)nc1)C1=C([N+](=O)[O-])C(C)CC(OC)N1C` (stereo unspecified), 27.6%.
As for `CCOC1CC(C)C([N+](=O)[O-])=C(N(CC)Cc2ccc(Cl)nc2)N1C` (stereo unspecified), the mortality at 500 µg/mL was determined as 31.8%.
Still for that read-out and setting: then `CCCOC1CC(C)C([N+](=O)[O-])=C(N(CC)Cc2ccc(Cl)nc2)N1C` (stereo unspecified), with 27.2%.
Still for that read-out and setting: in the case of `CCN(Cc1ccc(Cl)nc1)C1=C([N+](=O)[O-])C(C)CC(OC(C)C)N1C` (stereo unspecified) it was 25.8%; in that of `CC(C)OC1CC(C)C([N+](=O)[O-])=C2N(Cc3ccc(Cl)nc3)CCN21` (stereo unspecified), 100%.
With `O=[N+]([O-])/N=C1\NCCN1Cc1ccc(Cl)nc1` [IMIDACLOPRID], the mortality at 500 µg/mL came out at 100%.
Regarding `CCCOC1CC(C)C([N+](=O)[O-])=C2N(Cc3ccc(Cl)nc3)CCN21` (stereo unspecified) [PAICHONGDING], the mortality at 500 µg/mL is 100%.
